The text below walks through data of ChEMBL document CHEMBL1122881, “A dipeptide derived from kainic and L-glutamic acids: a selective antagonist of amino acid induced neuroexcitation with anticonvulsant properties” (1985).

Holding throughout (assay type): functional
The species named for assay [1] is Rattus norvegicus. Kind of assay: Compound (1 mM) to block the increase in the permeability of the neuronal sodium ions in rat striatum slices by excitatory 0.5 mM of L-GLutamic acid. Summed up:
(§1)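 Values are percent of the efflux increase given by the agonist alone (100%), as mean ± standard deviation of at least triplicate experiments. Difference from control was tested by variance analysis.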

For another assay, the species on record is Mus musculus. Kind of assay: Effective dose required to protect mice from picrotoxin-induced seizures. In short, it runs like this:
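CD1 mice of either sex (20–30 g), unanaesthetised, received 5 μL of drug in phosphate-buffered saline pH 7.4, or vehicle, icv (1 mm posterior, 1 mm lateral to bregma, 2.6 mm deep). Picrotoxin 3 mg/kg was given iv in the tail vein 10 min later. Stage 5 seizures were scored over 30 min, with at least 8 mice per group, and ED50 was calculated.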

For assay [2], the species on record is Rattus norvegicus. As to the kind of experiment: Compound (1 mM) to block the increase in the permeability of the neuronal sodium ions in rat striatum slices by excitatory 0.1 mM of Kainic Acid. Summed up:
as §1

The species entered for assay [3] is Rattus norvegicus. Kind of assay: Compound (1 mM) to block the increase in the permeability of the neuronal sodium ions in rat striatum slices by excitatory 0.1 M of Quis qulalic acid. The settings on record: in the assay text read “0.1 mM” for “0.1 M”. In short, it runs like this:
as §1

The species named for assay [4] is Rattus norvegicus. As to the kind of experiment: Compound (1 mM) to block the increase in the permeability of the neuronal sodium ions in rat striatum slices by excitatory 30 uM of N-methyl-D-aspartic acid. In short, it runs like this:
as §1

On to `C=C(C)[C@H]1CN[C@H](C(=O)O)[C@H]1CC(=O)NC(CCC(=O)O)C(=O)O` (stereo not given in full), for which the Mean response in the assay listed under Rattus norvegicus [1] is 90; in the assay listed under Rattus norvegicus [2], 84; in the assay filed under Rattus norvegicus [3] it was 69; in the assay listed under Rattus norvegicus [4], 16. In the assay listed under Mus musculus, this compound registered an ED50 of 0.17 µM.
